Measurements: ChEMBL document CHEMBL1153062, “Discovery of novel dual functional agent as PPARgamma agonist and 11beta-HSD1 inhibitor for the treatment of diabetes” (Bioorg Med Chem, 2009)
The source made the active and inactive calls. No cut-off for these calls is given here.

Experiments:
[1] = target: T1, Peroxisome proliferator-activated receptor gamma (Homo sapiens, UniProt P37231); assay: Agonist activity at human PPARgamma expressed in U2OS cells by luciferase transactivation assay; type: functional, cell-based
T1 sequence (P37231 whole entry): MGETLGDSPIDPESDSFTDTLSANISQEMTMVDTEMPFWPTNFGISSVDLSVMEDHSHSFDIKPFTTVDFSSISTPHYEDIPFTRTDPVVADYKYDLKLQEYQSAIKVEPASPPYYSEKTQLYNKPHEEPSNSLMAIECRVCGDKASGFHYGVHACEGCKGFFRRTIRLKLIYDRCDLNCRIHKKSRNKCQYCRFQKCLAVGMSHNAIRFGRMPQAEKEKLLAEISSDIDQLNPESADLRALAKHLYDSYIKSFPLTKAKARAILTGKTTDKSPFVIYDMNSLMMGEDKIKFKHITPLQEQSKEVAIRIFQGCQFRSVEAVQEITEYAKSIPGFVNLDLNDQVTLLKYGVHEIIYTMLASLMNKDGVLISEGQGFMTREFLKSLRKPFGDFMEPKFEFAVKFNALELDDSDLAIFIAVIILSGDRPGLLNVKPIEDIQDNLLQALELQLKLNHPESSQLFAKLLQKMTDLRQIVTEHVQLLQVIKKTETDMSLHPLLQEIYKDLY
Procedure, shortened: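 Transfected U2OS cells (McCoy's 5A, 10% FBS) seeded the day before transfection. Each well received 60 ng DNA: hRXR, pCMV Gal, receptor expression vector and reporter. 24 h later, switched to 10% charcoal-stripped FBS DMEM and exposed to compound for 24 h (0.1% DMSO final). Luciferase normalized to galactosidase. EC50 from logistic dose-response fit; mean of at least three independent experiments.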

[2] = target: 11-beta-hydroxysteroid dehydrogenase 1 (Mus musculus, UniProt P50172); assay: Inhibition of mouse liver microsome 11betaHSD1 expressed in HEK293 cells assessed as conversion of [3H]cortisone into [3H]cortisol by scintillation proximity assay; type: cell-based
Sequence of 11-beta-hydroxysteroid dehydrogenase 1 (P50172 whole entry): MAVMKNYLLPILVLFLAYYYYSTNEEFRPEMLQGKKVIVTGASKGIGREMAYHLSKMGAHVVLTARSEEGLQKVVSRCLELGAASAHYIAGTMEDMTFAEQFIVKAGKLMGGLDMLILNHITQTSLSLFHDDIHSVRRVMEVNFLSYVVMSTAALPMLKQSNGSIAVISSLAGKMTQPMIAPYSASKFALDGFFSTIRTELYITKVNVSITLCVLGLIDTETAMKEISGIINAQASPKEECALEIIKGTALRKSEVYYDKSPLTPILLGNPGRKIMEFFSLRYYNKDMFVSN
Procedure, shortened: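 Enzyme source: microsomes from HEK-293 cells stably transfected with full-length murine 11β-HSD1 (G418 700 µg/ml selection). Incubated with NADPH and [3H]cortisone. [3H]cortisol captured by monoclonal antibody on protein A-coated SPA beads. IC50 from curve fitting; mean of at least three independent experiments. Kinetics: cortisone 1.6–62.5 nM, with or without 1 µM inhibitor.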

3T3-L1 [3] = assay: Induction of adipogenesis in mouse 3T3L1 assessed as increase in triglyceride level at 0.1 uM after 5 days relative to control; type: functional
Procedure, shortened: (§1)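 Confluent 3T3-L1 preadipocytes (DMEM, 10% newborn bovine serum) differentiated with 1 µM dexamethasone, 0.5 mM IBMX and 1.0 µg/ml insulin in DMEM with 5% NBS. Compound present at 0.1 or 1 µM; medium changed every 2 days over 5 days. Triglyceride normalized to protein in sonicated homogenates; expressed as % change versus vehicle control.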

3T3-L1 [4] = assay: Induction of adipogenesis in mouse 3T3L1 assessed as increase in triglyceride level at 1 uM after 5 days relative to control; type: functional; procedure, shortened: as §1
Rattus norvegicus [5] = assay: Hypoglycemic activity in monosodium L-glutamate-treated obese Wistar rat assessed as reduction in blood glucose level at 5 mg/kg, po for 4 weeks measured after 10 hrs post dose fasting; type: functional, organism-based; design: dose 5 mg/kg
Procedure, shortened: (§2)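 Obesity model: MSG-lesioned Wistar rats (4 g/kg sc neonatally for 7 days), aged 11-12 months, randomized by body weight and serum TG. Dosed orally daily for 6 weeks. Blood glucose and serum TG measured weekly after a 10 h fast.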

Mus musculus = assay: Hypolipidemic activity in KK-Ay mouse assessed as reduction in serum triglyceride level at 10 mg/kg, po for 6 weeks measured after 4 hrs post dose fasting; type: functional, organism-based; design: dose 10 mg/kg
Procedure, shortened: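 KKAy mice (n = 10) randomized by body weight and fed glucose. Dosed orally in 0.25% CMC-Na or vehicle for 6 weeks; blood glucose measured twice weekly. At end, fasted 4 h before sacrifice; blood taken for glucose and serum TG.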

Rattus norvegicus [6] = assay: Hypolipidemic activity in monosodium L-glutamate-treated obese Wistar rat assessed as reduction in serum triglyceride level at 5 mg/kg, po for 6 weeks measured after 10 hrs post dose fasting; type: functional, organism-based; design: dose 5 mg/kg; procedure, shortened: as §2
Rattus norvegicus [7] = assay: Adipogenic activity in monosodium L-glutamate-treated obese Wistar rat assessed as decrease in total fat mass at 5 mg/kg, po after 6 weeks; type: functional, organism-based; design: dose 5 mg/kg
Procedure, shortened: (§3)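 Obesity model: newborn Wistar rats given MSG 4 g/kg subcutaneously for 7 days from day 2 of life, weaned day 21. At 11-12 months, randomized by body weight and serum TG. Dosed orally daily for 6 weeks. Body weight measured weekly. At sacrifice, organ weights, body fat, visceral and subcutaneous fat weighed; liver triglyceride content assessed.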

Rattus norvegicus [8] = assay: Adipogenic activity in monosodium L-glutamate-treated obese Wistar rat assessed as reduction in liver triglyceride content at 5 mg/kg, po after 6 weeks; type: functional, organism-based; design: dose 5 mg/kg; procedure, shortened: as §3

| SMILES | EC50 [1] | IC50 [2] | Activity (3T3-L1 [3]) | Activity (3T3-L1 [4]) | Activity (Rattus norvegicus [5]) | Activity (Mus musculus) | Activity (Rattus norvegicus [6]) | Activity (Rattus norvegicus [7]) | Activity (Rattus norvegicus [8]) |
| --- | --- | --- | --- | --- | --- | --- | --- | --- | --- |
| CC(Cc1ccc(Oc2cc(N3CCN(C(=O)c4ccco4)CC3)nc(N)n2)cc1)(Oc1ccccc1)C(=O)O (stereo not given) | ≥ 50 µM | ≥ 10 µM |  |  |  |  |  |  |  |
| CC(Cc1ccc(Oc2cc(N3CCN(Cc4cccc5ccccc45)CC3)nc(N)n2)cc1)(Oc1ccccc1)C(=O)O (stereo not given) | 3.5 µM | 2.34 µM | 0.45% | 4.47% |  |  |  |  |  |
| CN(CCOc1ccc(CC2SC(=O)NC2=O)cc1)c1ccccn1 (stereo not given) [ROSIGLITAZONE] |  |  | 22.05% | 34.1% | Active | Active | Active | inactive | inactive |
| CC1(C)[C@@H](O[C@H]2O[C@H](C(=O)O)[C@@H](O)[C@H](O)[C@H]2O[C@@H]2O[C@H](C(=O)O)[C@@H](O)[C@H](O)[C@H]2O)CC[C@]2(C)[C@H]3C(=O)C=C4[C@@H]5C[C@@](C)(C(=O)O)CC[C@]5(C)CC[C@@]4(C)[C@]3(C)CC[C@@H]12 [GLYCYRRHIZIN] |  | 0.015 µM |  |  |  |  |  |  |  |
| CC(Cc1ccc(Oc2cc(N3CCN(C(=O)c4ccccc4)CC3)nc(N)n2)cc1)(Oc1ccccc1)C(=O)O (stereo not given) | ≥ 50 µM | 3.29 µM |  |  |  |  |  |  |  |
| COc1ccccc1C(=O)N1CCN(c2cc(Oc3ccc(CC(C)(Oc4ccccc4)C(=O)O)cc3)nc(N)n2)CC1 (stereo not given) | ≥ 50 µM | ≥ 10 µM |  |  |  |  |  |  |  |

Second part, led by results:

| EC50 [1] | IC50 [2] | SMILES | Activity (3T3-L1 [3]) | Activity (3T3-L1 [4]) | Activity (Rattus norvegicus [5]) | Activity (Mus musculus) | Activity (Rattus norvegicus [6]) | Activity (Rattus norvegicus [7]) | Activity (Rattus norvegicus [8]) |
| --- | --- | --- | --- | --- | --- | --- | --- | --- | --- |
| 6.36 µM | 0.85 µM | CC(Cc1ccc(Oc2cc(N3CCN(Cc4ccc(C(C)(C)C)cc4)CC3)nc(N)n2)cc1)(Oc1ccccc1)C(=O)O (stereo not given) | -1.99% | -1.15% |  |  |  |  |  |
| 4.47 µM | 1.52 µM | CC(Cc1ccc(Oc2cc(N3CCN(c4cccc(Cl)c4)CC3)nc(N)n2)cc1)(Oc1ccccc1)C(=O)O (stereo not given) | -19.32% | -37.99% |  |  |  |  |  |
| 4.79 µM | 1.04 µM | CC(Cc1ccc(Oc2cc(N3CCN(Cc4cccc(C(F)(F)F)c4)CC3)nc(N)n2)cc1)(Oc1ccccc1)C(=O)O (stereo not given) | -0.87% | 18.41% |  |  |  |  |  |
